Results published in ChEMBL document CHEMBL4219120, “Synthesis and SAR study of new hydroxy and chloro-substituted 2,4-diphenyl 5H-chromeno[4,3-b]pyridines as selective topoisomerase IIα-targeting anticancer agents” (Bioorg Med Chem, 2018).
Calls of active or inactive are those of the source. The calls are words filed in the database; no cut-off is given here.

Columns and labels:
[1] = tested on: HCT-15; test: Antiproliferative activity against human HCT15 cells after 72 hrs by CCK-8 assay; assay type: functional, cell-based; settings: HCT-15, 72 h
Outline: (§1)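 Cells seeded at 2-4 x 10^4 per well and grown overnight in medium with 10% FBS (37 °C, 5% CO2). After 4 h FBS starvation, medium was replaced with medium containing graded compound concentrations for 72 h. CCK-8 was added for 4 h more, then absorbance read at 450 nm. IC50 came from a four-parameter logistic fit. Mean ± S.D. of three experiments, each in triplicate.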

[2] = tested on: HeLa; test: Antiproliferative activity against human HeLa cells after 72 hrs by CCK-8 assay; assay type: functional, cell-based; outline: as §1
[3] = target: T1, DNA topoisomerase 1 (Homo sapiens) (UniProt P11387); test: Inhibition of recombinant human topoisomerase 1 assessed as decrease in relaxation of supercoiled pBR322 DNA at 100 uM after 30 mins by agarose gel electrophoresis relative to control
T1 sequence (whole entry): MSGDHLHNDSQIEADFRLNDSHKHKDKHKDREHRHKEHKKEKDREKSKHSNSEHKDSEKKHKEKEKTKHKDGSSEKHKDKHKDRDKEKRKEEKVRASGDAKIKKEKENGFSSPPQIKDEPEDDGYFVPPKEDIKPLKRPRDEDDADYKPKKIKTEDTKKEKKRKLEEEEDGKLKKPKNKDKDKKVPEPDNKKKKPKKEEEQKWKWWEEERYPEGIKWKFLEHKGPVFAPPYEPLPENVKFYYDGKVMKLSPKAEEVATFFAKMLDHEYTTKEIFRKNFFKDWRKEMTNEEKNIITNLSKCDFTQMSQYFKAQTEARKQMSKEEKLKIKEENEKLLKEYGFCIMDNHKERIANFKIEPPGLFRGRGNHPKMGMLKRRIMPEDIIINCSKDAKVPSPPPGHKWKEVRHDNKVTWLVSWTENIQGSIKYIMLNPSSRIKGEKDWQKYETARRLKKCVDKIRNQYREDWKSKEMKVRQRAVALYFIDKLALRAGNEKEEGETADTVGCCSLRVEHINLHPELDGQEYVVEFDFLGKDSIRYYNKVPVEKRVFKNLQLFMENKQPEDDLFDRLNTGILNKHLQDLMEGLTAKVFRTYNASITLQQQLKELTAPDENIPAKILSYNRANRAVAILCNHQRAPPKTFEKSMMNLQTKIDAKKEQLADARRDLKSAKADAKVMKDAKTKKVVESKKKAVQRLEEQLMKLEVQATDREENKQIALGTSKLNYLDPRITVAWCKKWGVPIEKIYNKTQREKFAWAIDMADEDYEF
Outline: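 Supercoiled pBR322 (100 ng) with 1 unit recombinant human topo I in 10 mM Tris-HCl pH 7.9, 150 mM NaCl, 0.1% BSA, 0.1 mM spermidine, 5% glycerol, 30 min at 37 °C. Stopped with SDS/dye stop solution. Run on 0.8% agarose in TAE, 50 V, 1 h; EtBr-stained; bands quantitated under UV. Compounds came from 20 mM DMSO stocks. 20 µM was tested only when inhibition at 100 µM exceeded 30%. Camptothecin was the positive control.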

[4] = target: DNA topoisomerase 2-alpha (Homo sapiens) (UniProt P11388); test: Inhibition of recombinant human topoisomerase 2alpha assessed as decrease in relaxation of supercoiled pBR322 DNA at 20 uM after 30 mins by agarose gel electrophoresis relative to control
Outline: (§2)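 Recombinant human topo IIα (1 unit) with 100 ng supercoiled pBR322 in 10 mM Tris-HCl pH 7.9, 50 mM NaCl, 50 mM KCl, 5 mM MgCl2, 1 mM EDTA, 1 mM ATP, 15 µg/mL BSA, 30 min at 37 °C. Quenched with 7 mM EDTA. 0.8% agarose/TAE gel, 50 V, 1 h; EtBr stain; UV densitometry. Compounds came from 20 mM DMSO stocks. 20 µM was tested only when inhibition at 100 µM exceeded 30%. Etoposide was the positive control.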

[5] = tested on: T47D; test: Antiproliferative activity against human T47D cells after 72 hrs by CCK-8 assay; assay type: functional, cell-based; outline: as §1
[6] = target: DNA topoisomerase 2-alpha (Homo sapiens) (UniProt P11388); test: Inhibition of recombinant human topoisomerase 2alpha assessed as decrease in relaxation of supercoiled pBR322 DNA at 100 uM after 30 mins by agarose gel electrophoresis relative to control; outline: as §2
[7] = target: DNA topoisomerase 2-alpha (Homo sapiens) (UniProt P11388); test: Inhibition of recombinant human topoisomerase 2alpha assessed as decrease in relaxation of supercoiled pBR322 DNA at 100 uM after 30 mins by agarose gel electrophoresis relative to etoposide
[8] = target: DNA topoisomerase 2-alpha (Homo sapiens) (UniProt P11388); test: Inhibition of recombinant human topoisomerase 2alpha assessed as decrease in relaxation of supercoiled pBR322 DNA at 20 uM after 30 mins by agarose gel electrophoresis relative to etoposide
[9] = target: DNA topoisomerase 2-alpha (Homo sapiens) (UniProt P11388); test: Potency index, ratio of compound effect for recombinant human topoisomerase 2alpha to etoposide effect for recombinant human topoisomerase 2alpha at 20 uM
[10] = target: T1, DNA topoisomerase 1 (Homo sapiens); test: Inhibition of recombinant human topoisomerase 1 assessed as decrease in relaxation of supercoiled pBR322 DNA at 100 uM after 30 mins by agarose gel electrophoresis relative to camptothecin
[11] = tested on: HeLa; test: Potency index, ratio of etoposide IC50 to compound IC50 for human HeLa cells; assay type: functional
[12] = tested on: HeLa; test: Potency index, ratio of adriamycin IC50 to compound IC50 for human HeLa cells; assay type: functional

Chain of DNA topoisomerase 2-alpha (Homo sapiens) (P11388 whole entry): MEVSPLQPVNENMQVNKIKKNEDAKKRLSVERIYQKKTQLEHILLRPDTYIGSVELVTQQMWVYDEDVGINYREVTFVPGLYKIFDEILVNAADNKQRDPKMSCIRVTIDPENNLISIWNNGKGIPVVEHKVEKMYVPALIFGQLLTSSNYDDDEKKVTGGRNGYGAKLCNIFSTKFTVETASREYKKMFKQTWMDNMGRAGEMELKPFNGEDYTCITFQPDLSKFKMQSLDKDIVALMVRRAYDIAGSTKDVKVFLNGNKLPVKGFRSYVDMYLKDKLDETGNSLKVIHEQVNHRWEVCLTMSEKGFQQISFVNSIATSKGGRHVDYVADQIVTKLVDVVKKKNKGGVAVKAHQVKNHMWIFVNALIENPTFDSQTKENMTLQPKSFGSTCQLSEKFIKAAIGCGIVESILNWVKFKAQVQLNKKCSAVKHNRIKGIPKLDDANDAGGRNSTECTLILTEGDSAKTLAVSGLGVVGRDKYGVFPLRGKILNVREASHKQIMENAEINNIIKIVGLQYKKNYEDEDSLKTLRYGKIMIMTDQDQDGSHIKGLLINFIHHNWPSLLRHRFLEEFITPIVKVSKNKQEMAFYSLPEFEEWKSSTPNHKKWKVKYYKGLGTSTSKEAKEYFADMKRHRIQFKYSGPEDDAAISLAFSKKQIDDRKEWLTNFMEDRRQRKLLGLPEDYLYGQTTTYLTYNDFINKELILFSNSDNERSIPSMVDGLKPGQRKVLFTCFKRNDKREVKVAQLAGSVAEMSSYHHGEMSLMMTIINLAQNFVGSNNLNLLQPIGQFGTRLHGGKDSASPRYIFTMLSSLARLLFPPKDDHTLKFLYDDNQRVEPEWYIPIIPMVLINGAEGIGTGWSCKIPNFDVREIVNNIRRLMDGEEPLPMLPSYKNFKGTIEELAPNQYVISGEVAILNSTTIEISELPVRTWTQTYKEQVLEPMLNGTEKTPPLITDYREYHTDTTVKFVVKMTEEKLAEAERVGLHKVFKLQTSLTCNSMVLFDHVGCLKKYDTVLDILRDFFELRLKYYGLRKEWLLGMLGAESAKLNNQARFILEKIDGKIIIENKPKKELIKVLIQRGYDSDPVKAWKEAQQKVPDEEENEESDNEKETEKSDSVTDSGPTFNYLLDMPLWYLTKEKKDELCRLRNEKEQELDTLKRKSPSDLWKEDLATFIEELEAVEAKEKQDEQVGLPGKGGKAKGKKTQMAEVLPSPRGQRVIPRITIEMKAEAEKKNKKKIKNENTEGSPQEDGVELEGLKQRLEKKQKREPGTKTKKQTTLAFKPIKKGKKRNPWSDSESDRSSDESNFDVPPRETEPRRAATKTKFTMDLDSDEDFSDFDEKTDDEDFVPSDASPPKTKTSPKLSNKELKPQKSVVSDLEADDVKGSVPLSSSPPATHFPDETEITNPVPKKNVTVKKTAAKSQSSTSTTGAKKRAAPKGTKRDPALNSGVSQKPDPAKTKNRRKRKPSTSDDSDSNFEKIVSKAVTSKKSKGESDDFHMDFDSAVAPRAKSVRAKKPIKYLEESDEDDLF

| IC50 [1] | IC50 [2] | inhibition [3] | inhibition [4] | IC50 [5] | inhibition [6] | fold change (FC) [7] | fold change (FC) [8] | fold change (FC) [10] | Structure (SMILES) | Ratio [9] | Ratio IC50 [11] | Ratio IC50 [12] |
| --- | --- | --- | --- | --- | --- | --- | --- | --- | --- | --- | --- | --- |
| 1740 nM | 2110 nM | inactive | 74.5% | 750 nM | 82.7% | 1.24 | 2.1 | inactive | Oc1ccc(-c2cc(-c3ccccc3Cl)nc3c2COc2ccccc2-3)cc1 | 2 | – | – |
| 3410 nM | 660 nM | 22.8% | 12.1% | 1270 nM | 79.5% | – | – | – | Oc1ccc(-c2cc(-c3cccc(Cl)c3)c3c(n2)-c2ccccc2OC3)cc1 | – | 15.2 | 2.6 |
